{
  "source": "paper PMC6679735",
  "about": "(Biochimica et biophysica acta. Molecular and cell biology …, 2019)",
  "key": {"Npc1^I1061T/I1061T mice [1]": {"test_system": "Npc1^I1061T/I1061T mice", "assay": "Lipidomic profiling of liver and brain after six-week treatment", "format": "in vivo, mouse", "settings": "six weeks weekly treatment, versus vehicle"}, "histone H3 [2]": {"test_system": "histone H3", "assay": "Acute histone H3 acetylation in liver by western blot, 1 h after single dose", "format": "in vivo, C57BL/6J mice", "settings": "one hour post single injection, versus vehicle"}, "[3]": {"assay": "Maximum drug concentration of HPβCD after a peripheral dose", "format": "in vivo", "settings": "peripheral dose of 4000 mg/kg HPβCD with PEG400/DMSO; extrapolated"}, "[4]": {"settings": "direct CNS administration; cited from earlier work"}, "NPC1 cat model": {"test_system": "NPC1 cat model", "settings": "4000 mg/kg HPβCD; cited from earlier work"}, "NPC1 patients": {"test_system": "NPC1 patients", "settings": "Phase 1/2a trial; cited from earlier work"}, "[5]": {"test_system": "human NPC1^I1061T fibroblasts", "assay": "Filipin LSO compartment ratio dose response in fibroblasts", "format": "cell-based", "settings": "72 h, 40 nM to 10 μM", "in_short": "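Human fibroblasts in MEM with 5% FBS, seeded in 384-well plates at 450 cells/well and incubated overnight. Test compound added at 40 nM–10 μM final; DMSO control on each plate. After 72 h, cells were PBS-washed, fixed in 1.5% PFA, and stained with 50 μg/ml filipin plus Draq5. Automated imaging at four sites/well gave the LSO compartment ratio, normalised to DMSO. Four wells per condition, three experiments.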"}, "[6]": {"format": "in vivo, C57BL/6J mice", "in_short": "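Five-week-old male C57BL/6J mice received a single i.p. injection (10 μL/g). Plasma, liver and brain were harvested at 0.25, 1, 2, 4 and 7 h, n=4 per time point. Analyte was measured by LC-MS/MS on a C18 column with a d5-labelled internal standard and eight duplicate calibrators. Non-compartmental parameters used mean concentrations of 3–4 mice per time point; AUC by the linear trapezoidal method.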"}, "[7]": {"test_system": "bone marrow-derived macrophages from Npc1^I1061T/I1061T mice", "assay": "Filipin LSO assay in bone marrow-derived macrophages", "format": "cell-based, mouse"}, "histone H3 [8]": {"test_system": "histone H3", "assay": "Histone H3 acetylation in liver and brain after six-week treatment", "format": "in vivo, Npc1^I1061T/I1061T mice", "settings": "end of six-week treatment, one hour after final dose", "in_short": "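Four-week-old mice were dosed weekly i.p. at 10 μL/g for six weeks and harvested 1 h after the final dose. Frozen cortex was homogenised in TNEN buffer (pH 8) with protease inhibitors and 1 mM PMSF, then spun at 10,000 × g for 10 min at 4°C. Equal protein was run on 4–12% Bis-Tris gels and blotted with anti-H3 (1:10,000) and anti-acetyl-H3 (1:1000). Hsp90 was the loading control; detection by chemiluminescence.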"}, "Npc1^I1061T/I1061T mice [9]": {"test_system": "Npc1^I1061T/I1061T mice", "format": "in vivo, mouse", "settings": "liver; six weeks treatment, versus vehicle", "in_short": "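Mice were dosed i.p. at 10 μL/g from four weeks of age, weekly for six weeks (one arm three times weekly). HPβCD was 2000 mg/kg (4000 mg/kg in the 3x/wk arm). Saline perfusion 1 h after the last dose. PFA-fixed liver was cut at 35 μm on a vibratome and stained with 0.005% filipin in PBS, with a DMSO-only control. Two blinded reviewers scored hepatocyte staining 0–5.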"}, "NPC1^I1061T protein": {"test_system": "NPC1^I1061T protein", "format": "in vivo, mouse", "settings": "six weeks treatment, versus vehicle"}, "Npc1^nmf164 mice": {"test_system": "Npc1^nmf164 mice", "settings": "150mg/kg vorinostat in PEG/DMSO vehicle; cited from earlier work"}, "[10]": {"test_system": "murine embryonic fibroblasts and human fibroblasts expressing the NPC1^I1061T protein", "settings": "cited from earlier work"}, "[11]": {"settings": "male, C57BL/6J, mouse, brain, ip, 50 mg/kg"}, "[12]": {"settings": "male, C57BL/6J, mouse, liver, ip, 50 mg/kg"}, "[13]": {"settings": "male, C57BL/6J, mouse, plasma, ip, 50 mg/kg"}},
  "note": "Read-outs that look alike come from different tables or passages of the source.",
  "data": [
    {"smiles": "CC(=O)Nc1ccc(C(=O)Nc2ccccc2N)cc1", "note": "[CI994]", "values": [
      {"measurement": "Lipid storage in liver (lipidomics, sphingolipid and sterol species)", "setting": "Npc1^I1061T/I1061T mice [1]", "value": "none of the treatment groups administered formulations containing vorinostat, CI994, or IVA alone showed evidence of lipid reduction"}
    ]},
    {"smiles": "CC(O)COC[C@H]1O[C@@H]2O[C@H]3[C@H](O)[C@@H](O)[C@@H](O[C@H]4[C@H](O)[C@@H](O)[C@@H](O[C@H]5[C@H](O)[C@@H](O)[C@@H](O[C@H]6[C@H](O)[C@@H](O)[C@@H](O[C@H]7[C@H](O)[C@@H](O)[C@@H](O[C@H]8[C@H](O)[C@@H](O)[C@@H](O[C@H]1[C@H](O)[C@H]2O)O[C@@H]8COCC(C)O)O[C@@H]7COCC(C)O)O[C@@H]6COCC(C)O)O[C@@H]5COCC(C)O)O[C@@H]4COCC(C)O)O[C@@H]3COCC(C)O", "note": "(stereo partly drawn) [HPβCD, 2-hydroxypropyl-β-cyclodextrin]", "values": [
      {"measurement": "Liver histone H3 acetylation (acetylated H3 / total H3)", "setting": "histone H3 [2]", "value": "did not increase H3 acetylation acutely"},
      {"measurement": "Maximum drug concentration achieved", "setting": "[3]", "value": "~ 15 μM"},
      {"measurement": "Drug concentration achieved in CSF", "setting": "[4]", "value": 1000, "unit": "µM"},
      {"measurement": "Toxicity of peripheral dose", "setting": "NPC1 cat model", "value": "toxic in the NPC1 cat model"},
      {"measurement": "Neurodegenerative disease progression", "setting": "NPC1 patients", "value": "effective in slowing neurodegenerative disease progression"}
    ]},
    {"smiles": "O=C(O)CCCCCCC(=O)Nc1ccccc1", "note": "[IVA, 8-oxo-8-(phenylamino)octanoic acid]", "values": [
      {"measurement": "Effect on lysosomal cholesterol storage (filipin LSO compartment ratio)", "setting": "[5]", "value": "had no effect on cholesterol storage"},
      {"measurement": "Liver histone H3 acetylation (acetylated H3 / total H3)", "setting": "histone H3 [2]", "value": "No increase in acetylation"},
      {"measurement": "Lipid storage in liver (lipidomics, sphingolipid and sterol species)", "setting": "Npc1^I1061T/I1061T mice [1]", "value": "none of the treatment groups administered formulations containing vorinostat, CI994, or IVA alone showed evidence of lipid reduction"}
    ]},
    {"smiles": "O=C(CCCCCCC(=O)Nc1ccccc1)NO", "note": "[vorinostat, suberoylanilide hydroxamic acid]", "values": [
      {"measurement": "Vorinostat Cmax, brain", "setting": "[6]; brain, single i.p. dose", "value": 1163, "unit": "ng/mL"},
      {"measurement": "Vorinostat Cmax, liver", "setting": "[6]; liver, single i.p. dose", "value": 209, "unit": "ng/mL"},
      {"measurement": "AUC(0-t)", "setting": "[6]; [11]", "value": 1240, "unit": "ng·h/mL"},
      {"measurement": "Tmax", "setting": "[6]; [11]", "value": 15, "unit": "min"},
      {"measurement": "AUC(0-t)", "setting": "[6]; [12]", "value": 513, "unit": "ng·h/mL"},
      {"measurement": "Tmax", "setting": "[6]; [12]", "value": 15, "unit": "min"},
      {"measurement": "AUC(0-inf)", "setting": "[6]; [13]", "value": 7600, "unit": "ng·h/mL"},
      {"measurement": "AUC(0-t)", "setting": "[6]; [13]", "value": 7540, "unit": "ng·h/mL"},
      {"measurement": "Cmax", "setting": "[6]; [13]", "value": 10500, "unit": "ng/mL"},
      {"measurement": "Tmax", "setting": "[6]; [13]", "value": 15, "unit": "min"},
      {"measurement": "half-life", "setting": "[6]; [13]", "value": 40.8, "unit": "min"},
      {"measurement": "Effect on lysosomal cholesterol storage (filipin LSO compartment ratio)", "setting": "[5]", "value": "reduces lysosomal cholesterol"},
      {"measurement": "Reduction of cholesterol accumulation in differentiated macrophages", "setting": "[7]; 4 nM to 10 μM, 48h or 72h", "value": "not effective at reducing the cholesterol accumulation"},
      {"measurement": "Cholesterol accumulation in LSOs (filipin intensity) at 330 nM", "setting": "[7]; 330 nM, normalized to DMSO treated cells", "value": "slight decrease in cholesterol accumulation"},
      {"measurement": "Concentration toxic to BMMs", "setting": "[7]; 48h or 72h treatment", "value": "above 1 μM"},
      {"measurement": "Liver histone H3 acetylation (acetylated H3 / total H3)", "setting": "histone H3 [2]", "value": "Increased histone 3 acetylation"},
      {"measurement": "Ratio of acetylated histone H3 to total histone H3 in brain", "setting": "histone H3 [8]; brain", "value": "showed an increase in the ratio"},
      {"measurement": "Ratio of acetylated histone H3 to total histone H3 in liver", "setting": "histone H3 [8]; liver", "value": "significant increase in the ratio of acetylated histone H3 relative to total histone H3"},
      {"measurement": "Lipid storage in liver (lipidomics, sphingolipid and sterol species)", "setting": "Npc1^I1061T/I1061T mice [1]", "value": "modest reduction in only a single lipid species (MCer 24:0)"},
      {"measurement": "Hepatocyte filipin staining (cholesterol storage)", "setting": "Npc1^I1061T/I1061T mice [9]", "value": "did not alter cholesterol levels"},
      {"measurement": "NPC1^I1061T protein expression in liver", "setting": "NPC1^I1061T protein", "value": "reduction of NPC1 protein"},
      {"measurement": "Efficacy on disease progression, life span, or weight loss", "setting": "Npc1^nmf164 mice", "value": "did not show efficacy"},
      {"measurement": "Liver pathology and function", "setting": "Npc1^nmf164 mice", "value": "limited improvement in liver pathology and function"},
      {"measurement": "NPC1 mutant protein expression and lipid accumulation", "setting": "Npc1^nmf164 mice", "value": "remained unchanged"},
      {"measurement": "Cholesterol storage", "setting": "[10]", "value": "effective in reducing cholesterol storage"}
    ]}
  ]
}
